ChEMBL document CHEMBL1151837, “Structural reassignment, absolute configuration, and conformation of hypurticin, a highly flexible polyacyloxy-6-heptenyl-5,6-dihydro-2H-pyran-2-one” (J Nat Prod, 2009)
Converted amounts (≈) assume the structure as drawn.

Assays:
[1] = test system: HEp-2; assay: Cytotoxicity against human Hep2 cells after 72 hrs by sulforhodamine B assay; type: functional, cell-based; conditions: HEp-2, 72 h
In short: (§1)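 Cells kept in RPMI 1640 with 10% FBS at 37 °C, 5% CO2, humidified. Log-phase cells treated in triplicate at 0.16–20.0 µg/mL for 72 h. Cell density read by sulforhodamine B. Value is the dose giving 50% inhibition of control growth (ED50). Ellipticine served as positive control.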

[2] = test system: KB; assay: Cytotoxicity against human KB cells after 72 hrs by sulforhodamine B assay; type: functional, cell-based; in short: as §1
[3] = test system: HeLa; assay: Cytotoxicity against human HeLa cells after 72 hrs by sulforhodamine B assay; type: functional, cell-based; in short: as §1
[4] = test system: HeLa; assay: Cell cycle arrest in human HeLa cells assessed as accumulation at G1 phase at 10 times IC50 after 48 hrs by flow cytometry; type: functional
In short: (§2)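 HeLa cells in log phase exposed 48 h to compound in DMSO at ten times its cytotoxicity IC50. Fixed in cold 70% (v/v) EtOH, then stained 12 h at 4 °C with Triton X-100, trisodium citrate and RNase A, and filtered through nylon mesh. DNA content measured by flow cytometry gives the percentage of cells in G1, S and G2.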

[5] = test system: HeLa; assay: Cell cycle arrest in human HeLa cells assessed as accumulation at S phase at 10 times IC50 after 48 hrs by flow cytometry; type: functional; in short: as §2
[6] = test system: HeLa; assay: Cell cycle arrest in human HeLa cells assessed as accumulation at G2 phase at 10 times IC50 after 48 hrs by flow cytometry; type: functional; in short: as §2

Cc1c2ccncc2c(C)c2c1[nH]c1ccccc12 [ELLIPTECINE]
IC50 [1]: 0.4 µg/mL (≈ 1.62 µM)
IC50 [2]: 0.4 µg/mL (≈ 1.62 µM)
IC50 [3]: 0.4 µg/mL (≈ 1.62 µM)

CC(=O)O[C@H](/C=C\[C@H]1CC=CC(=O)O1)C[C@@H](OC(C)=O)[C@H](C)OC(C)=O [HYPTOLIDE]
IC50 [1]: 6.2 µg/mL (≈ 16.8 µM)
Activity [4]: 34%
Activity [5]: 57%
IC50 [2]: 3.6 µg/mL (≈ 9.77 µM)
Activity [6]: 7%
IC50 [3]: 2.8 µg/mL (≈ 7.6 µM)

CC(=O)O[C@H]([C@@H](OC(C)=O)[C@H](/C=C\[C@H]1CC=CC(=O)O1)OC(C)=O)[C@H](C)OC(C)=O [SPICIGEROIDE]
IC50 [1]: 9.4 µg/mL (≈ 22 µM)
Activity [4]: 40%
Activity [5]: 34%
IC50 [2]: 5.4 µg/mL (≈ 12.7 µM)
Activity [6]: 23%
IC50 [3]: 15.9 µg/mL (≈ 37.3 µM)
